Data taken from ChEMBL document CHEMBL3272327, “Hypocholesterolemic activity of 1,3-bis(substituted phenoxy)-2-propanones” (J Med Chem, 1976).

Assays:
Rattus norvegicus [1] = experiment: Hypocholesterolemic activity in rat assessed as [14C]palmitic acid level in lung at 10 mg/kg/day administered for 1 week measured after 22 hrs on day 7 by scintillation counting analysis (reference value: 0.53 +/- 0.15%); format: functional
Procedure, shortened: (§1)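 Male Sprague-Dawley rats on lab chow dosed orally once daily for 1 week at 10 mg/kg/day, suspended in 1% CMC, or given vehicle alone. On day 7, 5 μCi [1-14C]palmitic acid given orally. Killed after 22 hr; organs made into 10% water homogenates. Aliquots of 0.1 cc of homogenate, urine, blood or feces were digested and scintillation counted. Output is % of dose per tissue, N = 6.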

Rattus norvegicus [2] = experiment: Hypocholesterolemic activity in rat assessed as [14C]cholesterol level in liver at 10 mg/kg/day administered for 1 week measured after 22 hrs on day 7 by scintillation counting analysis (reference value: 19.80 +/- 2.93%); format: functional
Procedure, shortened: (§2)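 Male rats were dosed orally for 1 week (10 mg/kg/day) or with 1% CMC. On day 7 they received 5 μCi [4-14C]cholesterol orally and were killed after 22 hr. Organs were homogenized (10% in water); 0.1-cc aliquots of homogenate, urine, blood or feces were digested with Protosol. Samples were counted in toluene/Triton X-100 (2:1) scintillant with 0.4% PPO and 0.01% POPOP. Results are % of dose per tissue, N = 6.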

Rattus norvegicus [3] = experiment: Effect on vesicular gland weight in rat at 5 mg/kg/day administered for 16 days measured 24 hrs after last drug dosage relative to total body weight (reference value: 0.10 +/- 0.04%); format: ADME, organism-based; conditions: in vivo
Rattus norvegicus [4] = experiment: Increase in lipase level in rat serum at 10 mg/kg/day administered for 16 days (reference value: 100 +/- 39%); format: functional
Procedure, shortened: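 Male Sprague-Dawley rats dosed orally at 10 mg/kg/day in 1% CMC for 16 days. Serum lipase was measured with a commercial serum lipase kit. Expressed as percent of vehicle control, N = 8.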

Rattus norvegicus [5] = experiment: Hypocholesterolemic activity in rat assessed as [14C]palmitic acid level in large intestine at 10 mg/kg/day administered for 1 week measured after 22 hrs on day 7 by scintillation counting analysis (reference value: 3.46 +/- 1.25%); format: functional; procedure, shortened: as §1
Rattus norvegicus [6] = experiment: Effect on kidney weight in rat at 50 mg/kg/day administered for 16 days measured 24 hrs after last drug dosage relative to total body weight (reference value: 0.92 +/- 0.04%); format: ADME, organism-based; conditions: in vivo
Rattus norvegicus [7] = experiment: Hypocholesterolemic activity in rat assessed as [14C]cholesterol level in stomach at 10 mg/kg/day administered for 1 week measured after 22 hrs on day 7 by scintillation counting analysis (reference value: 8.87 +/- 4.00%); format: functional; procedure, shortened: as §2
Rattus norvegicus [8] = experiment: Effect on liver weight in rat at 1 mg/kg/day administered for 16 days measured 24 hrs after last drug dosage relative to total body weight (reference value: 4.22 +/- 0.29%); format: ADME, organism-based; conditions: in vivo
Rattus norvegicus [9] = experiment: Hypocholesterolemic activity in Sprague-Dawley rat assessed as serum cholesterol level at 1 mg/kg/day, po administered via intubation measured on day 4 by Liebermann-Burchard reaction (reference value: 100 +/- 7%); format: functional
Rattus norvegicus [10] = experiment: Effect on brain weight in rat at 50 mg/kg/day administered for 16 days measured 24 hrs after last drug dosage relative to total body weight (reference value: 0.67 +/- 0.05%); format: ADME, organism-based; conditions: in vivo
Rattus norvegicus [11] = experiment: Hypocholesterolemic activity in Sprague-Dawley rat assessed as serum cholesterol level at 10 mg/kg/day, po administered via intubation measured on day 4 by Liebermann-Burchard reaction (reference value: 100%); format: functional
Rattus norvegicus [12] = experiment: Hypocholesterolemic activity in [14C]palmitic acid-treated rat assessed as decrease in 14C fatty acid incorporation into triglyceride fraction in liver at 10 mg/kg/day administered for 1 week by scintillation counting analysis; format: functional; design: scale not given: the % may be the effect or the level left
Rattus norvegicus [13] = experiment: Hypocholesterolemic activity in rat assessed as [14C]palmitic acid level in blood at 10 mg/kg/day administered for 1 week measured after 22 hrs on day 7 by scintillation counting analysis (reference value: 0.11 +/- 0.06%); format: functional
Rattus norvegicus [14] = experiment: Effect on body weight in rat at 1 mg/kg/day administered for 16 days measured on day 7 (reference value: 173 +/- 12 gms); format: ADME, organism-based; conditions: in vivo, 384 h
Procedure, shortened: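 Male Sprague-Dawley rats with chow and water ad libitum. Compound suspended in 1% CMC-water and given orally by intubation needle at 11:00 a.m., 1, 5, 10 or 50 mg/kg/day, for 16 days. Body weight (g) recorded on days 0, 7 and 16. N = 8.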

Rattus norvegicus [15] = experiment: Hypocholesterolemic activity in rat assessed as [14C]palmitic acid level in testes at 10 mg/kg/day administered for 1 week measured after 22 hrs on day 7 by scintillation counting analysis (reference value: 0.22 +/- 0.10%); format: functional, Testis; procedure, shortened: as §1
Rattus norvegicus [16] = experiment: Effect on testes weight in rat at 50 mg/kg/day administered for 16 days measured 24 hrs after last drug dosage relative to total body weight (reference value: 1.08 +/- 0.08%); format: ADME, organism-based, Testis; conditions: in vivo
Rattus norvegicus [17] = experiment: Hypocholesterolemic activity in [14C]palmitic acid-treated rat assessed as decrease in 14C fatty acid incorporation into cholesterol ester fraction in liver at 10 mg/kg/day administered for 1 week by scintillation counting analysis; format: functional; design: scale not given: the % may be the effect or the level left
Rattus norvegicus [18] = experiment: Effect on vas deferens and epididymis weight in rat at 1 mg/kg/day administered for 16 days measured 24 hrs after last drug dosage relative to total body weight (reference value: 0.22 +/- 0.04%); format: ADME, organism-based; conditions: in vivo
Rattus norvegicus [19] = experiment: Hypocholesterolemic activity in rat assessed as [14C]cholesterol level in lung at 10 mg/kg/day administered for 1 week measured after 22 hrs on day 7 by scintillation counting analysis (reference value: 1.99 +/- 1.18%); format: functional; procedure, shortened: as §2
Rattus norvegicus [20] = experiment: Hypocholesterolemic activity in rat assessed as [14C]palmitic acid level in brain at 10 mg/kg/day administered for 1 week measured after 22 hrs on day 7 by scintillation counting analysis (reference value: 0.07 +/- 0.04%); format: functional; procedure, shortened: as §1
Rattus norvegicus [21] = experiment: Effect on liver weight in rat at 5 mg/kg/day administered for 16 days measured 24 hrs after last drug dosage relative to total body weight (reference value: 4.22 +/- 0.29%); format: ADME, organism-based; conditions: in vivo
Rattus norvegicus [22] = experiment: Effect on testes weight in rat at 10 mg/kg/day administered for 16 days measured 24 hrs after last drug dosage relative to total body weight (reference value: 1.08 to 1.10%); format: ADME, organism-based, Testis; conditions: in vivo
Rattus norvegicus [23] = experiment: Hypocholesterolemic activity in rat assessed as [14C]palmitic acid level in spleen at 10 mg/kg/day administered for 1 week measured after 22 hrs on day 7 by scintillation counting analysis (reference value: 0.46 +/- 0.24%); format: functional; procedure, shortened: as §1
Rattus norvegicus [24] = experiment: Effect on spleen weight in rat at 5 mg/kg/day administered for 16 days measured 24 hrs after last drug dosage relative to total body weight (reference value: 0.55 +/- 0.12%); format: ADME, organism-based; conditions: in vivo
Rattus norvegicus [25] = experiment: Hypocholesterolemic activity in rat assessed as [14C]palmitic acid level in kidney at 10 mg/kg/day administered for 1 week measured after 22 hrs on day 7 by scintillation counting analysis (reference value: 0.68 +/- 0.16%); format: functional; procedure, shortened: as §1
Rattus norvegicus [26] = experiment: Effect on liver weight in rat at 10 mg/kg/day administered for 16 days measured 24 hrs after last drug dosage relative to total body weight (reference value: 4.22 to 4.54%); format: ADME, organism-based; conditions: in vivo

## Cc1ccc(OCC(=O)COc2ccc(C)cc2)cc1
Rattus norvegicus [1]
  Activity: 0.5%
Rattus norvegicus [2]
  Activity: 22.19%
Rattus norvegicus [3]
  Activity: 0.13%
Rattus norvegicus [4]
  Activity: 222%
Rattus norvegicus [5]
  Activity: 9.91%
Rattus norvegicus [6]
  Activity: 0.88%
Rattus norvegicus [7]
  Activity: 3.36%
Rattus norvegicus [8]
  Activity: 4%
Rattus norvegicus [9]
  Activity: 75%
Rattus norvegicus [10]
  Activity: 0.83%
Rattus norvegicus [11]
  Activity: 77%
Rattus norvegicus [12]
  Activity: 53%
Rattus norvegicus [13]
  Activity: 0.03%
Rattus norvegicus [14]
  Activity: 166 g
Rattus norvegicus [15]
  Activity: 0.25%
Rattus norvegicus [16]
  Activity: 1.19%
Rattus norvegicus [17]
  Activity: 46%
Rattus norvegicus [18]
  Activity: 0.23%
Rattus norvegicus [19]
  Activity: 2.45%
Rattus norvegicus [20]
  Activity: 0.08%
Rattus norvegicus [21]
  Activity: 4.31%
Rattus norvegicus [22]
  Activity: 1.13%
Rattus norvegicus [23]
  Activity: 0.37%
Rattus norvegicus [24]
  Activity: 0.44%
Rattus norvegicus [25]
  Activity: 0.94%
Rattus norvegicus [26]
  Activity: 4.65%
